Test results as given in ChEMBL document CHEMBL3244308, “Potential antitumor agents. 22. Latentiated congeners of the 4'-(9-acridinylamino)methanesulfonanilides” (J Med Chem, 1977).

Tests used:
[1] = system: L1210; test: Antitumor activity against mouse L1210 cells intraperitoneally xenografted in ip dosed C3H/DBA2 F1 hybrid mouse assessed as increase in host lifespan administered daily for 5 days starting 24 hrs post-tumor implantation; type: functional
Outline: (§1)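 10⁵ L1210 cells implanted ip into 18.5-22.5-g C3H/DBA2 F1 mice. Daily ip treatment for 5 days from 24 h after implant, as water-soluble salts (methanesulfonate or hydrochloride) or as homogenized suspensions in aqueous methylcellulose. Groups of six mice. Read-out is increase in life span (T/C% − 100) at the optimum dose (maximal life-span increase, mg/kg/day); 50-day survivors counted.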

[2] = Lipophilic-hydrophilic balance, Rm of the compound by reversed-phase partition chromatography; type: physicochemical
[3] = system: Mus musculus; test: Toxicity in ip dosed mouse assessed as optimum dose that providing maximum increase in life span administered qd for 1 to 5 days; type: organism-based; details: in vivo
Outline: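 Mice were C3H/DBA2 F1 hybrids weighing 18.5-22.5 g. L1210 cells (10^5) were implanted ip or sc above the right axilla. Daily ip treatment began 24 h later and continued for 5 days (dq 1-5), given in water or as a homogenized suspension in aqueous methylcellulose. The optimum dose (mg/kg/day) is the one giving maximum life-span increase (T/C% - 100). Groups were six mice; 50-day survivors were counted.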

[4] = system: L1210; test: Antitumor activity against mouse L1210 cells subcutaneously xenografted in ip dosed C3H/DBA2 F1 hybrid mouse assessed as increase in host lifespan administered daily for 5 days starting 24 hrs post-tumor implantation; type: functional
Outline: as §1, with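 “implanted sc above the right axilla” for “implanted ip”, “ip dosing” for “ip treatment”, “salts” for “salts (methanesulfonate or hydrochloride)”, “mice. Increase” for “mice. Read-out is increase”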

[5] = system: Blood; test: Stability in mouse blood assessed as 4'-(9-acridinylamino)methanesulfonanilide release at 37 degC; type: ADME, tissue-based
[6] = Half life of the compound in 0.1 M mercaptoethanol buffer at pH 7.4 at 37 degC by thiolytic assay; type: physicochemical

Row | Structure (SMILES) | ILS [1] | Rm [2] | Activity [3] | ILS [4] | Stability [5] | half-life [6]
1 | Br.CCCCCCCCCCCC(=O)N(c1ccc(Nc2c3ccccc3nc3cc(NC(C)=O)ccc23)cc1)S(C)(=O)=O | 72% | 0.81 | 30 mg/kg | 41% |  | 
2 | CCCCCCCC(=O)N(c1ccc(Nc2c3ccccc3nc3cc([N+](=O)[O-])ccc23)cc1)S(C)(=O)=O | 62% | 0.61 | 10 mg/kg | 47% |  | 
3 | CCCCCC(=O)N(c1ccc(Nc2c3ccccc3nc3cc(NC(C)=O)ccc23)cc1)S(C)(=O)=O.Cl | 81% | 0.51 | 42 mg/kg | 43% |  | 
4 | CCCCC(=O)N(c1ccc(Nc2c3ccccc3nc3ccccc23)cc1)S(C)(=O)=O.Cl | 68% | 0.34 | 400 mg/kg | 28% |  | 
5 | CCCCC(=O)N(c1ccc(Nc2c3ccccc3nc3cc(NC(C)=O)ccc23)cc1)S(C)(=O)=O.Cl | 89% | 0.36 | 80 mg/kg | 63% |  | 
6 | CCCC(=O)N(c1ccc(Nc2c3ccccc3nc3cc(NC(C)=O)ccc23)cc1)S(C)(=O)=O.Cl | 98% | 0.22 | 50 mg/kg | 62% |  | 
7 | CS(=O)(=O)Nc1ccc(Nc2c3ccccc3nc3ccccc23)cc1 | 107% | 0 | 45 mg/kg | 28% |  | 
8 | Br.CCCCCCCC(=O)N(c1ccc(Nc2c3ccccc3nc3cc(NC(C)=O)ccc23)cc1)S(C)(=O)=O | 83% | 0.69 | 22 mg/kg | 45% |  | 
9 | CS(=O)(=O)Nc1ccc(Nc2c3ccccc3nc3cc([N+](=O)[O-])ccc23)cc1 | 123% | -0.07 | 25 mg/kg | 43% |  | 
10 | CC(=O)N(c1ccc(Nc2c3ccc([N+](=O)[O-])cc3nc3c(C)cccc23)cc1)S(C)(=O)=O | 217% | -0.03 | 200 mg/kg | 188% |  | 
11 | CCCCCCCCC(=O)N(c1ccc(Nc2c3ccccc3nc3cc([N+](=O)[O-])ccc23)cc1)S(C)(=O)=O | 144% | 0.71 | 75 mg/kg | 61% |  | 
12 | CCC(=O)N(c1ccc(Nc2c3ccccc3nc3ccccc23)cc1)S(C)(=O)=O.Cl | 88% | 0.07 | 300 mg/kg | 56% |  | 
13 | COc1cc(NS(C)(=O)=O)ccc1Nc1c2ccccc2nc2cc(N=[N+]=[N-])ccc12.Cl | 118% | 0.14 | 8 mg/kg | 47% |  | 
14 | CC(=O)N(c1ccc(Nc2c3ccccc3nc3cc([N+](=O)[O-])ccc23)cc1)S(C)(=O)=O | 138% | -0.08 | 50 mg/kg | 61% |  | 
15 | COc1cc(NS(C)(=O)=O)ccc1Nc1c2ccccc2nc2cc(/N=N/N(C)C)ccc12.Cl | 141% | 0.38 | 10 mg/kg | 34% |  | 
16 | CCCC(=O)N(c1ccc(Nc2c3ccc([N+](=O)[O-])cc3nc3c(C)cccc23)cc1)S(C)(=O)=O | 71% | 0.31 | 50 mg/kg | 31% |  | 
17 | CC(=O)N(c1ccc(Nc2c3ccccc3nc3ccccc23)cc1)S(C)(=O)=O.Cl | 109% | -0.14 | 160 mg/kg | 68% | Unstable | 6.6 h
18 | Br.CCCCCCCCCCC(=O)N(c1ccc(Nc2c3ccccc3nc3cc(NC(C)=O)ccc23)cc1)S(C)(=O)=O | 64% | 0.79 | 30 mg/kg | 39% |  | 
19 | CCC(=O)N(c1ccc(Nc2c3ccccc3nc3cc(NC(C)=O)ccc23)cc1)S(C)(=O)=O.Cl | 135% | 0 | 40 mg/kg | 88% |  | 
20 | CS(=O)(=O)Nc1ccc(Nc2c3ccccc3nc3cc(N=[N+]=[N-])ccc23)cc1.Cl | 216% | -0.02 | 16 mg/kg | 64% |  | 
21 | CCCCCC(=O)N(c1ccc(Nc2c3ccccc3nc3cc([N+](=O)[O-])ccc23)cc1)S(C)(=O)=O | 57% | 0.41 | 5 mg/kg | 39% |  | 
22 | CCC(=O)N(c1ccc(Nc2c3ccc([N+](=O)[O-])cc3nc3c(C)cccc23)cc1)S(C)(=O)=O | 81% | 0.2 | 50 mg/kg | 27% |  | 
23 | COC(=O)N(c1ccc(Nc2c3ccccc3nc3ccccc23)cc1)S(C)(=O)=O.Cl | 67% | 0.07 | 250 mg/kg | 36% |  | 
24 | Br.CCCCCCCCC(=O)N(c1ccc(Nc2c3ccccc3nc3cc(NC(C)=O)ccc23)cc1)S(C)(=O)=O | 143% | 0.72 | 45 mg/kg | 83% |  | 
25 | Br.CCCCCCC(=O)N(c1ccc(Nc2c3ccccc3nc3cc(NC(C)=O)ccc23)cc1)S(C)(=O)=O | 71% | 0.63 | 14 mg/kg | 47% |  | 
26 | CCCCCCCCCCCCCCCCCC(=O)N(c1ccc(Nc2c3ccccc3nc3cc(NC(C)=O)ccc23)cc1)S(C)(=O)=O | 68% | 0.87 | 450 mg/kg | 39% |  | 
27 | CCCN(C)/N=N/c1ccc2c(Nc3ccc(NS(C)(=O)=O)cc3)c3ccccc3nc2c1.CS(=O)(=O)O | 98% | 0.47 | 15 mg/kg | 27% |  | 
28 | Cc1cccc2c(Nc3ccc(NS(C)(=O)=O)cc3)c3ccc([N+](=O)[O-])cc3nc12 | 113% | -0.01 | 100 mg/kg | 98% |  | 
